Reference: ChEMBL document CHEMBL1212900, “Falcipain inhibitors: optimization studies of the 2-pyrimidinecarbonitrile lead series” (J Med Chem, 2010)

How the values were obtained:
[1] = Inhibition of Plasmodium falciparum falcipain-2 expressed in Escherichia coli
In short: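 Recombinant E. coli-expressed, refolded enzyme at 0.25 nM in 100 mM sodium acetate pH 5.5, 500 μM CHAPS, 10 mM DTT, DMSO ≤1%. Substrate H-D-Val-Leu-Arg-AFC at 30 μM final. Inhibitor dilutions mixed with substrate, enzyme added last; fluorescence followed 1 h at room temperature. IC50 from percent activity versus concentration.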

[2] = Inhibition of Plasmodium falciparum falcipain-3 expressed in Escherichia coli
In short: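 Refolded recombinant enzyme from E. coli, 2 nM, in 100 mM sodium acetate pH 5.5 with 500 μM CHAPS and 10 mM DTT, DMSO up to 1%. H-D-Val-Leu-Arg-AFC at 150 μM final. Reaction started by enzyme addition; fluorescence monitored 1 h at room temperature. IC50 derived from percent activity plotted against inhibitor concentration.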

Plasmodium falciparum = experiment: Antiplasmodial activity against Plasmodium falciparum W2 after 48 hrs; type: functional, organism-based; settings: W2, 48 h
In short: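 W2 P. falciparum grown in human erythrocytes, 2% hematocrit, RPMI with 10% human serum or 0.5% AlbuMAX II; sorbitol-synchronized. Serial dilutions from DMSO stocks added at ring stage for 48 h, medium and drug renewed at 24 h. Cells fixed in 1% formaldehyde, stained with YOYO-1, parasitemia counted by flow cytometry; IC50 from percent parasitemia versus untreated controls.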

| IC50 [1] [nM] | IC50 [2] [nM] | IC50 (Plasmodium falciparum) [nM] | SMILES |
| --- | --- | --- | --- |
| 3 | 104 |  | CC(C)CN(NC(=O)c1ccc(-c2ccccc2)nc1)c1nc(C#N)ncc1Br |
| 3 | 111 | 438 | CN1CCN(Cc2ccc(C(=O)NN(CC3CCC3)c3nc(C#N)ncc3Br)cc2)CC1 |
| 0.5 | 6 | 33 | CN1CCN(Cc2ccc(C(=O)NN(CC3CCCC3)c3nc(C#N)ncc3Br)cc2)CC1 |
| 2 | 16 | 263 | CN1CCN(Cc2ccc(C(=O)NN(CC3CCCCC3)c3nc(C#N)ncc3Br)cc2)CC1 |
| 5 | 17 | 1490 | CN1CCN(Cc2ccc(C(=O)NN(CC3(C)CCCCC3)c3nc(C#N)ncc3Br)cc2)CC1 |
| 20 | 351 |  | CC(C)CN(NC(=O)c1ccc(-c2ccc(Cl)cc2)o1)c1nc(C#N)ncc1Br |
| 5 | 97 |  | CC(C)CN(NC(=O)c1ccc(-c2cccc(C(F)(F)F)c2)o1)c1nc(C#N)ncc1Br |
| 25 | 837 |  | Cc1oc(-c2ccccc2)cc1C(=O)NN(CC(C)C)c1nc(C#N)ncc1Br |
| 6 | 549 |  | CC(C)CN(NC(=O)c1ccc(-c2ccccc2)s1)c1nc(C#N)ncc1Br |
| 3 | 374 |  | CC(C)CN(NC(=O)c1cc(-c2ccccc2)cs1)c1nc(C#N)ncc1Br |
| 4 | 45 | 177 | CN1CCN(Cc2ccc(C(=O)NN(CCC3CCCC3)c3nc(C#N)ncc3Br)cc2)CC1 |
| 14 | 94 |  | CC(C)CN(NC(=O)c1ncoc1-c1ccccc1)c1nc(C#N)ncc1Br |
| 1.5 | 54 |  | CC(C)CN(NC(=O)c1csc(-c2ccccc2)n1)c1nc(C#N)ncc1Cl |
| 3 | 130 |  | CC(C)CN(NC(=O)c1csc(-c2ccccc2)n1)c1nc(C#N)ncc1Br |
| 3 | 950 |  | Cc1nc(-c2ccc3c(c2)CCO3)sc1C(=O)NN(CC(C)C)c1nc(C#N)ncc1Cl |
| 2 | 198 |  | CC(C)CN(NC(=O)c1cnc(-c2ccc3c(c2)CCO3)s1)c1nc(C#N)ncc1Cl |
| 4 | 146 |  | CC(C)CN(NC(=O)c1c[nH]c(-c2ccccc2)n1)c1nc(C#N)ncc1Br |
| 2 | 120 |  | CC(C)CN(NC(=O)c1cc(-c2ccccc2)no1)c1nc(C#N)ncc1Cl |
| 10 | 359 |  | CC(C)CN(NC(=O)c1cc(-c2ccccc2)no1)c1nc(C#N)ncc1Br |
| 676 | 1100 |  | Cc1nn(-c2ccccc2)nc1C(=O)NN(CC(C)C)c1nc(C#N)ncc1Br |
| 1.5 | 6 |  | COc1ccc(CC(=O)NN(CC(C)C)c2nc(C#N)ncc2Br)cc1 |
| 1 | 5 |  | COc1ccc(CC(=O)NN(CC(C)C)c2nc(C#N)ncc2Cl)cc1 |
| 3 | 4 |  | CC(C)CN(NC(=O)Cc1ccc(F)cc1)c1nc(C#N)ncc1Br |
| 0.5 | 8 |  | CC(C)CN(NC(=O)Cc1c(F)cccc1F)c1nc(C#N)ncc1Br |

| IC50 [1] [nM] | IC50 [2] [nM] | IC50 (Plasmodium falciparum) [nM] | SMILES |
| --- | --- | --- | --- |
| 1 | 66 |  | CC(C)CN(NC(=O)Cc1c(Cl)cccc1Cl)c1nc(C#N)ncc1Br |
| 1 | 21 |  | Cc1cc(C)c(CC(=O)NN(CC(C)C)c2nc(C#N)ncc2Br)c(C)c1 |
| 18 | 60 |  | CC(C)CN(NC(=O)C(C)(C)c1ccccc1)c1nc(C#N)ncc1Br |
| 4 | 18 |  | CC(C)CN(NC(=O)C(C)(C)c1ccc(Cl)cc1)c1nc(C#N)ncc1Br |
| 6 | 34 |  | COc1ccc(C(C)(C)C(=O)NN(CC(C)C)c2nc(C#N)ncc2Br)cc1 |
| 6 | 102 |  | CC(C)CN(NC(=O)C1(c2ccccc2)CC1)c1nc(C#N)ncc1Br |
| 15 | 69 |  | CC(C)CN(NC(=O)C1(c2ccc(Cl)cc2)CC1)c1nc(C#N)ncc1Br |
| 12 | 216 |  | CC(C)CN(NC(=O)C1(c2ccc(Cl)cc2)CCC1)c1nc(C#N)ncc1Br |
| 11 | 137 |  | CC(C)CN(NC(=O)C1(c2ccccc2)CCCC1)c1nc(C#N)ncc1Br |
| 12 | 184 |  | CC(C)CN(NC(=O)C1(c2ccc(Cl)cc2)CCCC1)c1nc(C#N)ncc1Br |
| 40 | 1650 |  | CC(C)CN(NC(=O)C1(c2ccc(Cl)cc2)CCCCC1)c1nc(C#N)ncc1Br |
| 7 | 34 |  | CC(C)CN(NC(=O)C(N)c1ccccc1)c1nc(C#N)ncc1Br (stereo unspecified) |
| 0.4 | 55 | 15 | CC(C)CN(NC(=O)c1ccc(CN2CCN(C)CC2)cc1)c1nc(C#N)ncc1Br |
| 19 | 158 | 409 | CN1CCN(Cc2ccc(C(=O)NN(CC(C)(C)C)c3nc(C#N)ncc3Br)cc2)CC1 |
| 4 | 68 | 262 | CC(C)CCN(NC(=O)c1ccc(CN2CCN(C)CC2)cc1)c1nc(C#N)ncc1Br |
| 3 | 39 | 1500 | CN1CCN(Cc2ccc(C(=O)NN(CCC(C)(C)C)c3nc(C#N)ncc3Br)cc2)CC1 |
| < 0.5 | 15 |  | CC(C)CN(NC(=O)c1cccc(-c2ccncc2)c1)c1nc(C#N)ncc1Br |
| < 0.5 | 12 |  | CC(C)CN(NC(=O)c1cccc(-c2cncnc2)c1)c1nc(C#N)ncc1Br |
| 2 | 44 | 194 | CCC(CC)CN(NC(=O)c1ccc(CN2CCN(C)CC2)cc1)c1nc(C#N)ncc1Br |
| 81 | 802 | 1200 | CCCC(CCC)CN(NC(=O)c1ccc(CN2CCN(C)CC2)cc1)c1nc(C#N)ncc1Br |
| 293 | 656 | 566 | CCCCC(CCCC)CN(NC(=O)c1ccc(CN2CCN(C)CC2)cc1)c1nc(C#N)ncc1Br |
| 0.9 | 35 | 24 | CCC(C)CN(NC(=O)c1ccc(CN2CCN(C)CC2)cc1)c1nc(C#N)ncc1Br (stereo unspecified) |
| < 0.5 | 4 |  | CC(C)CN(NC(=O)c1cncc(-c2ccccc2)c1)c1nc(C#N)ncc1Br |
| 0.8 | 26 |  | CC(C)CN(NC(=O)c1cncc(-c2ccccc2)c1)c1nc(C#N)ncc1Cl |

| IC50 [1] [nM] | IC50 [2] [nM] | IC50 (Plasmodium falciparum) [nM] | SMILES |
| --- | --- | --- | --- |
| 1 | 30 |  | CC(C)CN(NC(=O)c1cc(-c2ccccc2)ncn1)c1nc(C#N)ncc1Cl |
| 0.8 | 164 |  | Cc1nc(-c2ccc(C(=O)NN(CC(C)C)c3nc(C#N)ncc3Br)cc2)cs1 |
| 2 | 52 | 272 | CCCC(C)CN(NC(=O)c1ccc(CN2CCN(C)CC2)cc1)c1nc(C#N)ncc1Br (stereo unspecified) |
| 29 | 1370 | 401 | CC(C)N(NC(=O)c1ccc(CN2CCN(C)CC2)cc1)c1nc(C#N)ncc1Br |
| 187 | 2040 | 1610 | CCC(CC)N(NC(=O)c1ccc(CN2CCN(C)CC2)cc1)c1nc(C#N)ncc1Br |
| 5 | 330 | 1080 | CN1CCN(Cc2ccc(C(=O)NN(CC3CC3)c3nc(C#N)ncc3Br)cc2)CC1 |
| 8 | 148 |  | CC(C)CN(NC(=O)c1ccc(-n2cccn2)cc1)c1nc(C#N)ncc1Cl |
| 2 | 144 |  | CC(C)CN(NC(=O)c1ccc(-n2ccc(C(F)(F)F)n2)cc1)c1nc(C#N)ncc1Cl |
| 3 | 52 |  | CC(C)CN(NC(=O)c1ccc(-n2cncn2)cc1)c1nc(C#N)ncc1Br |
| 1 | 39 |  | CC(C)CN(NC(=O)c1ccc(-c2ccccc2)o1)c1nc(C#N)ncc1Br |
| 406 | 999 |  | Cc1nc(-c2ccccc2)sc1C(=O)NN(CC(C)C)c1nc(C#N)ncc1Br |
| 12 | 1540 |  | Cc1nc(-c2ccc(C(F)(F)F)cc2)sc1C(=O)NN(CC(C)C)c1nc(C#N)ncc1Cl |
| 4 | 692 |  | COc1ccc(-c2cc(C(=O)NN(CC(C)C)c3nc(C#N)ncc3Br)no2)cc1 |
| 8 | 128 |  | CC(C)CN(NC(=O)c1cnoc1-c1ccccc1)c1nc(C#N)ncc1Cl |
| 20 | 71 |  | Cc1c(C(=O)NN(CC(C)C)c2nc(C#N)ncc2Br)noc1-c1ccccc1 |
| 100 | 571 |  | Cc1c(-c2ccccc2Cl)noc1C(=O)NN(CC(C)C)c1nc(C#N)ncc1Cl |
| 3 | 352 |  | CC(C)CN(NC(=O)c1cc(-c2ccccc2)[nH]n1)c1nc(C#N)ncc1Br |
| 7 | 63 |  | CC(C)CN(NC(=O)c1ccnn1-c1ccccc1)c1nc(C#N)ncc1Cl |
| 4 | 218 |  | CC(C)CN(NC(=O)c1cc(-c2cccs2)on1)c1nc(C#N)ncc1Br |
| 5 | 451 |  | CC(C)CN(NC(=O)c1cc(-c2cccs2)[nH]n1)c1nc(C#N)ncc1Cl |
| 2 | 165 |  | Cc1nc(-c2ccccc2)ncc1C(=O)NN(CC(C)C)c1nc(C#N)ncc1Br |
| 9 | 239 |  | CC(C)CN(NC(=O)c1ccc(-n2ccnc2)cc1)c1nc(C#N)ncc1Br |
| 58 | 407 |  | C[C@H]1CCC[C@H]1N(NC(=O)OC(C)(C)C)c1nc(C#N)ncc1Br (relative stereo) |
| 3 | 6 |  | C[C@@H]1CCC[C@H]1N(NC(=O)OC(C)(C)C)c1nc(C#N)ncc1Br (relative stereo) |
